Screens deposited in PubChem BioAssay by several laboratories.
CHOP inhibitor – blocks CHOP induction under ER stress. inhibition, % at 10 µM. 3.8% of 220,000 active. CHO-K1 CHOP-promoter luciferase, tunicamycin-induced, 15-18 h. AID 2732;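 active means compounds that reduced the stress-induced luciferase reporter signal by more than about 70% of percent inhibition, limit read from the data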;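 further: 0% = tunicamycin plus vehicle and 100% = wells without tunicamycin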
Beta2AR agonist – agonists of human beta-2 adrenergic receptor inducing internalization; P07550; Am2.2-beta2AR cells, FAP receptor internalization, flow cytometry; response, % (test concentration not listed); 0.43% of 340,000 active; AID 504454;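 active means response above a set limit, near 3 SD of response in nonfluorescent compounds, cut at about 42% in these data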
Target sequence (P07550 whole entry, looked up): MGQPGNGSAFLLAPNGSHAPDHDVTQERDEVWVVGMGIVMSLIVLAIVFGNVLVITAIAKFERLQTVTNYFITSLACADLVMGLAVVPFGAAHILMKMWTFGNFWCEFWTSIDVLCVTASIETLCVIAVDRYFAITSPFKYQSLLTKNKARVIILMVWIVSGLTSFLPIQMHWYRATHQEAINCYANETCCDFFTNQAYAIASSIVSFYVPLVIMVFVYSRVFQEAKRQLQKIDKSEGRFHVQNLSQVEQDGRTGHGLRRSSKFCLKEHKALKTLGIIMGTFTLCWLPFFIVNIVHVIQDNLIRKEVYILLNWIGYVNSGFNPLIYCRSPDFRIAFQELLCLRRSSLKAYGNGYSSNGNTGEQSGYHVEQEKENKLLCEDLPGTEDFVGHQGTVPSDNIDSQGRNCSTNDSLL
Dynein cargo inh – blocks dynein driven cargo transport along microtubules; AID 1381; 0.47% of 220,000 active; 3617.4 mouse cells, GR-EGFP nuclear translocation imaging; test concentration mostly 20 µM; stimulated with dexamethasone, 1 µM; active compounds read low; z-score, hits read low;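 active means plate z-score of nuclear minus cytoplasmic receptor signal below a set negative limit, without overly bright fluorescence or cell loss, cut at about -3.5 in these data, passing the limit was not always enough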;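 further: z-score of nuclear minus cytoplasmic ring GR-EGFP intensity difference per well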
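Also added – dexamethasone, 1.0 µM final · Buffer or medium – tet-free, stripped-serum medium · Schedule – induction 48 h, compound 1 h, agonist 30 min · Detection – formaldehyde fixation, Hoechst nuclear stain, 10x automated fluorescence imaging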
p-CIP stab down – p/CIP protein destabilization; decrease of EGFP signal, % at 10 µM; 0.01% of 290,000 active; F442A p/CIP-EGFP cells, EGFP fluorescence, 16 h;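 active means EGFP signal decrease of at least 30% at 10 µM or well 3 SD below plate mean, unless failing retest; inactive means the rest, including hits failing retest or dose response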
CHOP UPR activ – activators of apoptotic arm of unfolded protein response (CHOP); CHO-CHOP luciferase reporter, UPR activation, luminescence; percent of tunicamycin response over DMSO baseline; 0.34% of 330,000 active; AID 449763; activation, % at 10 µM;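 active means at 10 µM dose, activation of 40% or more, normalized to positive control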;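 further: 100% = tunicamycin at 10 µg/mL and 0% = DMSO alone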
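assay system = CHO CHOP reporter cells | amount = 500 CHO-CHOP cells per well | buffer or medium = F12 with 10% FBS | incubation = 16-18 h cell attachment, then 6 h compound exposure, 37 °C | detection = luminescence read with Steady-Glo | read-out = percent activation relative to tunicamycin control | controls = tunicamycin high control, DMSO low control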
UPR XBP1 act – adaptive UPR (XBP1) activation; activation, % at 20 µM; 0.33% of 330,000 active; AID 463104; CHO-XBP1 luciferase reporter, IRE1-XBP1 UPR activation, luminescence; percent of tunicamycin response, DMSO as zero;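 active means versus positive control, 20 µM dose yields 30% or more activation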;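 further: 100% = tunicamycin at 10 µg/mL and 0% = DMSO only wells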
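Material: CHO cell line with stable XBP1 luciferase reporter; buffer or medium: F12 medium containing 10% fetal bovine serum; compound: single point, 20 µM final compound, 1% DMSO; incubation: 6 h treatment, 37 °C; measured by: glow luminescence from Steady-Glo reagent; evaluation: activation, % of tunicamycin; control set: tunicamycin high, DMSO low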
Starred values were filed as active, the others as inactive; i = inactive; nt = no result shown. The sample as a whole holds a higher share of hits than the screen did.

SMILES	CHOP inhibitor	Beta2AR agonist	Dynein cargo inh	p-CIP stab down	CHOP UPR activ	UPR XBP1 act
CCOC(=O)n1c(=O)n(Cc2ccc(Cl)cc2Cl)c2ccccc21	80.6*	-11.5	0.728	-14.1	-0.4	-2.6
Cc1cc(C)nc(NC(=S)NC(=O)c2ccccc2F)n1	nt	-8.1	nt	nt	1.3	-0.8
O=S(=O)(NN=C1CCCCCC1)c1ccccc1	nt	4.0	nt	-3.0	1.3	-5.0
COc1c(F)c(F)c(C(=O)Nc2ccc(NC(=O)c3ccco3)cc2)c(F)c1F	80.1*	3.9	-0.0613	-11.9	-2.1	-2.5
CCc1ccc(-c2nc(CSCC(=O)N3CCN(c4ncccn4)CC3)c(C)o2)cc1	90.0*	-6.7	-0.173	-20.1	0.4	-3.5
CSc1ccc(CNc2ccc(C)cc2)cc1	42.4	10.9	1.46	-1.1	2.5	1.1
N#Cc1c(C(F)(F)F)cc(-c2ccccc2)nc1SCC(=O)Nc1sc2c(c1C#N)CCC2	73.7*	9.6	-0.184	-79.0	6.6	2.4
CCOC(=O)c1cc2nc(Nc3ccc(OC)cc3)sc2s1	70.2*	5.1	0.384	2.8	4.3	-3.4
Cc1ccc(NC(=O)C2CCN(S(=O)(=O)c3cc([N+](=O)[O-])ccc3Cl)CC2)nc1	nt	-5.2	nt	nt	7.1	-3.3
O=C(O)CCCC(=O)N1N=C(c2ccccc2)CC1c1cccs1 (stereo unspecified)	-10.1	1.9	1.25	-6.2	0.5	-3.8
O=S(=O)(Nc1cccc(CCc2ccccn2)c1)c1cc(Cl)ccc1Cl	13.6	-10.3	1.09	-17.5	3.5	1.2
Cc1noc(C)c1C(=O)OCC(=O)NC(=O)NC12CC3CC(CC(C3)C1)C2	81.2*	-4.6	i	-4.2	0.3	-0.4
CCc1ccc2[nH]c(=O)c(CN(Cc3ccccc3OC)C(=O)Nc3ccccc3OC)cc2c1	71.1*	-0.5	-0.406	-4.3	2.3	4.4
O=C(COC(=O)C1CC2C=CC1C2)Nc1ccc2c(c1)OC(F)(F)O2 (stereo unspecified)	90.7*	-6.7	0.673	2.1	4.1	0.9
C[C@@H]1CC=C[C@H]2[C@H]1C(=O)N(Cc1ccccc1)[C@H]2c1ccoc1	-12.1	13.9	-2.48	-2.9	1.5	-0.4
CN1CCN(c2nc(-c3ccc(Cl)cc3)nc3ccccc23)CC1	nt	4.7	nt	0.7	2.1	8.7
CC(C)c1cc(C(=O)Nc2cc(Cl)ccc2O)no1	nt	5.6	0.45	-18.6	6.1	8.5
NCCNS(=O)(=O)c1cccc2cnccc12	8.0	nt	nt	nt	nt	nt
Cc1cccc(NS(=O)(=O)c2cn(C)c(=O)n(C)c2=O)c1C	nt	-5.2	nt	-8.6	1.8	0.1
CC(Oc1cc2oc(=O)c3c(c2cc1Cl)CCC3)C(=O)NCCN1CCOCC1 (stereo unspecified)	nt	-10.5	nt	-5.2	-0.3	0.1
Cc1ccc(C(=O)OCC(=O)Nc2cc(F)ccc2F)cc1NC(=O)c1ccco1	11.6	-13.9	0.171	0.8	13.7	-2.0
CC(C)Cc1nc(N2CCN(C(=O)c3ccccc3)CC2)c(C#N)c2c1CCC2	79.7*	3.9	-0.172	-10.0	0.0	0.2
Cc1ccccc1CN1N=C(/C=C/c2ccccc2)CCC1=O	9.5	48.1*	-0.664	-5.5	0.7	-2.8
O=[N+]([O-])c1ccc(N/N=C/c2sc(N3CCOCC3)nc2-c2ccccc2)c(S(=O)(=O)Nc2ccccc2Cl)c1	84.5*	-295.1	-3.52	-227.0	nt	nt
CCOCCCNC(=S)N(CCO)Cc1cc2cc3c(cc2[nH]c1=O)OCCO3	nt	7.8	nt	-11.3	-1.3	-3.3
SMILES	CHOP inhibitor	Beta2AR agonist	Dynein cargo inh	p-CIP stab down	CHOP UPR activ	UPR XBP1 act
CCc1nnc(NC(=O)CSc2nc(-c3ccccc3)cc(-c3ccc(F)cc3)c2C#N)s1	83.6*	-10.4	0.376	-4.8	-0.9	1.3
Cc1ccc2nc3cc([N+](=O)[O-])cc([N+](=O)[O-])c3cc2c1	94.8*	58.7*	-6.25*	-15.8	nt	nt
CC(C)CCNC(=O)C1C2C=CC3(CN(Cc4ccccc4Cl)C(=O)C13)O2 (stereo unspecified)	92.0*	3.0	-0.679	-0.8	-1.3	-0.7
O=C(CCCN1C(=O)C(c2ccccc2)Oc2cccnc21)NCc1ccc(F)cc1 (stereo unspecified)	nt	-0.2	nt	-6.0	0.6	-0.6
COc1ccc(C2C3C(C)=NN=C3CC(C)(O)C2C(C)=O)cc1 (stereo unspecified)	14.7	-6.2	0.33	-3.3	-1.6	0.8
Cc1cc(C)n(Cc2ccc(Cl)c(Cl)c2)c(=O)c1S(=O)(=O)c1ccccc1	74.4*	-6.4	-0.433	-8.4	nt	nt
COc1ccc(-c2n[nH]c(C(F)(F)F)c2-c2cc3ccccc3o2)c(O)c1	105.3*	-1.1	1.35	-10.9	-0.8	0.6
CC(=O)OC1COC(N2CCc3cc(Br)c([N+](=O)[O-])cc32)C(OC(C)=O)C1OC(C)=O (stereo unspecified)	89.0*	1.0	-0.881	-4.3	-0.7	-1.5
C[C@H](CO)N1C[C@H](C)[C@@H](CN(C)C(=O)Nc2ccccc2)Oc2c(NC(=O)C3CCCCC3)cccc2C1=O	nt	-3.3	nt	nt	0.5	-2.1
O=C(CSCc1ccc(Cl)cc1)N/N=C/c1c(Cl)cccc1Cl	91.7*	-5.4	-0.973	17.1	nt	nt
Cc1cc(Nc2ccc(Cl)cc2)n(-c2ccccc2)n1	19.4	-8.1	0.652	-13.9	-0.3	-0.3
COc1ccc(C2=NC(=O)/C(=C\c3cc(OC)c(OC)c(OC)c3)O2)cc1	89.0*	8.3	-1.39	-31.7	nt	nt
CCC(C)N(C(=O)COC(=O)CN=C1NS(=O)(=O)c2ccccc21)C1CCS(=O)(=O)C1 (stereo unspecified)	nt	1.6	nt	nt	0.0	-1.9
Cc1ccc(NC(=O)CCc2nc3sc4c(c3c(=O)[nH]2)CCCC4)c(Br)c1	nt	-5.1	nt	nt	0.4	-3.4
O=Nc1c(O)n(Cc2ccc(Cl)cc2)c2ccccc12	16.0	-3.7	-1.22	-6.6	0.2	-0.2
CC(C)C1C2CCC(C2)C1N (stereo unspecified)	-11.9	nt	nt	nt	nt	nt
CCN(CC)CCNC(=O)Cn1nc(-c2ccc(C)cc2)ccc1=O	86.3*	-1.3	-0.178	13.8	-2.1	1.8
COc1ccccc1-c1nc(-c2ccccn2)no1	59.4	-29.4	0.701	5.1	-8.0	-8.3
C#CCn1c(S(=O)(=O)Cc2ccccc2Cl)nc(-c2ccccc2)c1-c1ccccc1	80.4*	7.8	0.042	-10.0	0.8	-3.3
